Test results as given in article PMC13170702 (Nuclear medicine and biology, 2025).

Legend:
[1] = i.v., low molar activity tracer, PET-CT; cited from earlier work
[2] = whole-body PET-MR biodistribution and TIAC determination; format: in vivo, human
Summary of the method: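 Tracer 70.3–355 MBq was given as an i.v. bolus; whole-body PET-MR used 6 bed positions. WB1–WB5 ran 0–34 min (1 min/bed), WB6–7 35–60 min (2 min/bed), WB8 80–104 min and WB9 180–214 min (4 min/bed). Voiding and water were allowed in breaks. SUV was read from AMIDE VOIs at early times (<1 h). Decay-corrected %IA per organ VOI over time was fitted by the exponential model (OLINDA/EXM 1.1) for TIACs.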

COC(=O)[C@@H](N)CC(=O)Nc1ccc2c(c1)Cc1cc([18F])ccc1-2 [[^18F]RP-115, methyl N^4-(7-[^18F]fluoro-9H-fluoren-2-yl)asparaginate]
CNS activity uptake (SUV) [1]: > 1 | SUV, brain and spinal tissues ([2]; 27–34 min after injection): > 1 | SUV, major organs, CNS and peripheral tissues ([2]; 27–34 min after injection): > 1 | TIAC, Brain ([2]; F1 (189 MBq)): 0.084 MBq-h/MBq | TIAC, Gallbladder wall ([2]; F1 (189 MBq)): 0.0031 MBq-h/MBq | TIAC, Heart contents ([2]; F1 (189 MBq)): 0.00463 MBq-h/MBq | TIAC, Heart wall ([2]; F1 (189 MBq)): 0.0155 MBq-h/MBq | TIAC, Kidneys ([2]; F1 (189 MBq)): 0.25 MBq-h/MBq | TIAC, Liver ([2]; F1 (189 MBq)): 0.209 MBq-h/MBq | TIAC, Lungs ([2]; F1 (189 MBq)): 0.274 MBq-h/MBq | TIAC, Pancreas ([2]; F1 (189 MBq)): 0.00899 MBq-h/MBq | TIAC, Remainder ([2]; F1 (189 MBq)): 1.28 MBq-h/MBq | TIAC, Small intestine ([2]; F1 (189 MBq)): 0.0843 MBq-h/MBq | TIAC, Spleen ([2]; F1 (189 MBq)): 0.0284 MBq-h/MBq | TIAC, Thymus ([2]; F1 (189 MBq)): 0.00372 MBq-h/MBq | TIAC, Thyroid ([2]; F1 (189 MBq)): 0.00052 MBq-h/MBq | TIAC, Urinary bladder contents ([2]; F1 (189 MBq)): 0.138 MBq-h/MBq | TIAC, Uterus/Uterine wall ([2]; F1 (189 MBq)): 0.00432 MBq-h/MBq | TIAC, Brain ([2]; F2, no voiding (355 MBq)): 0.075 MBq-h/MBq | TIAC, Gallbladder wall ([2]; F2, no voiding (355 MBq)): 0.00204 MBq-h/MBq | TIAC, Heart contents ([2]; F2, no voiding (355 MBq)): 0.00054 MBq-h/MBq | TIAC, Heart wall ([2]; F2, no voiding (355 MBq)): 0.0118 MBq-h/MBq | TIAC, Kidneys ([2]; F2, no voiding (355 MBq)): 0.391 MBq-h/MBq | TIAC, Liver ([2]; F2, no voiding (355 MBq)): 0.202 MBq-h/MBq | TIAC, Lungs ([2]; F2, no voiding (355 MBq)): 0.31 MBq-h/MBq | TIAC, Pancreas ([2]; F2, no voiding (355 MBq)): 0.00377 MBq-h/MBq | TIAC, Small intestine ([2]; F2, no voiding (355 MBq)): 0.0474 MBq-h/MBq | TIAC, Spleen ([2]; F2, no voiding (355 MBq)): 0.00188 MBq-h/MBq | TIAC, Thymus ([2]; F2, no voiding (355 MBq)): 0.00178 MBq-h/MBq | TIAC, Thyroid ([2]; F2, no voiding (355 MBq)): 0.0047 MBq-h/MBq | TIAC, Urinary bladder contents ([2]; F2, no voiding (355 MBq)): 0.127 MBq-h/MBq | TIAC, Uterus/Uterine wall ([2]; F2, no voiding (355 MBq)): 0.0564 MBq-h/MBq | TIAC, Brain ([2]; F3 (117 MBq)): 0.0606 MBq-h/MBq | TIAC, Gallbladder wall ([2]; F3 (117 MBq)): 0.00328 MBq-h/MBq | TIAC, Heart contents ([2]; F3 (117 MBq)): 0.00112 MBq-h/MBq | TIAC, Heart wall ([2]; F3 (117 MBq)): 0.0131 MBq-h/MBq | TIAC, Kidneys ([2]; F3 (117 MBq)): 0.266 MBq-h/MBq | TIAC, Liver ([2]; F3 (117 MBq)): 0.262 MBq-h/MBq | TIAC, Lungs ([2]; F3 (117 MBq)): 0.186 MBq-h/MBq | TIAC, Pancreas ([2]; F3 (117 MBq)): 0.00504 MBq-h/MBq | TIAC, Remainder ([2]; F3 (117 MBq)): 1.44 MBq-h/MBq | TIAC, Small intestine ([2]; F3 (117 MBq)): 0.0667 MBq-h/MBq | TIAC, Spleen ([2]; F3 (117 MBq)): 0.011 MBq-h/MBq | TIAC, Thymus ([2]; F3 (117 MBq)): 0.00146 MBq-h/MBq | TIAC, Thyroid ([2]; F3 (117 MBq)): 0.00131 MBq-h/MBq | TIAC, Urinary bladder contents ([2]; F3 (117 MBq)): 0.00659 MBq-h/MBq | TIAC, Uterus/Uterine wall ([2]; F3 (117 MBq)): 0.0115 MBq-h/MBq | TIAC, Brain ([2]; F4 (167 MBq)): 0.0781 MBq-h/MBq | TIAC, Gallbladder wall ([2]; F4 (167 MBq)): 0.00062 MBq-h/MBq | TIAC, Heart contents ([2]; F4 (167 MBq)): 0.0015 MBq-h/MBq | TIAC, Heart wall ([2]; F4 (167 MBq)): 0.0212 MBq-h/MBq | TIAC, Kidneys ([2]; F4 (167 MBq)): 0.245 MBq-h/MBq | TIAC, Liver ([2]; F4 (167 MBq)): 0.192 MBq-h/MBq | TIAC, Lungs ([2]; F4 (167 MBq)): 0.231 MBq-h/MBq | TIAC, Pancreas ([2]; F4 (167 MBq)): 0.0053 MBq-h/MBq | TIAC, Remainder ([2]; F4 (167 MBq)): 1.22 MBq-h/MBq | TIAC, Small intestine ([2]; F4 (167 MBq)): 0.126 MBq-h/MBq | TIAC, Spleen ([2]; F4 (167 MBq)): 0.0057 MBq-h/MBq | TIAC, Thymus ([2]; F4 (167 MBq)): 0.0021 MBq-h/MBq | TIAC, Thyroid ([2]; F4 (167 MBq)): 0.0009 MBq-h/MBq | TIAC, Urinary bladder contents ([2]; F4 (167 MBq)): 0.0319 MBq-h/MBq | TIAC, Uterus/Uterine wall ([2]; F4 (167 MBq)): 0.0133 MBq-h/MBq | TIAC, Brain ([2]; M1 (326 MBq)): 0.0947 MBq-h/MBq | TIAC, Gallbladder wall ([2]; M1 (326 MBq)): 0.00525 MBq-h/MBq | TIAC, Heart contents ([2]; M1 (326 MBq)): 0.00354 MBq-h/MBq | TIAC, Heart wall ([2]; M1 (326 MBq)): 0.0301 MBq-h/MBq | TIAC, Kidneys ([2]; M1 (326 MBq)): 0.351 MBq-h/MBq | TIAC, Liver ([2]; M1 (326 MBq)): 0.34 MBq-h/MBq | TIAC, Lungs ([2]; M1 (326 MBq)): 0.322 MBq-h/MBq | TIAC, Pancreas ([2]; M1 (326 MBq)): 0.0022 MBq-h/MBq | TIAC, Remainder ([2]; M1 (326 MBq)): 1.27 MBq-h/MBq | TIAC, Small intestine ([2]; M1 (326 MBq)): 0.161 MBq-h/MBq | TIAC, Spleen ([2]; M1 (326 MBq)): 0.0528 MBq-h/MBq | TIAC, Thymus ([2]; M1 (326 MBq)): 0.00576 MBq-h/MBq | TIAC, Thyroid ([2]; M1 (326 MBq)): 0.0007 MBq-h/MBq | TIAC, Urinary bladder contents ([2]; M1 (326 MBq)): 0.00668 MBq-h/MBq | TIAC, Brain ([2]; M2 (289 MBq)): 0.0531 MBq-h/MBq | TIAC, Gallbladder wall ([2]; M2 (289 MBq)): 0.0017 MBq-h/MBq | TIAC, Heart contents ([2]; M2 (289 MBq)): 0.0248 MBq-h/MBq | TIAC, Heart wall ([2]; M2 (289 MBq)): 0.202 MBq-h/MBq | TIAC, Kidneys ([2]; M2 (289 MBq)): 0.424 MBq-h/MBq | TIAC, Liver ([2]; M2 (289 MBq)): 0.19 MBq-h/MBq | TIAC, Lungs ([2]; M2 (289 MBq)): 0.0012 MBq-h/MBq | TIAC, Pancreas ([2]; M2 (289 MBq)): 0.111 MBq-h/MBq | TIAC, Remainder ([2]; M2 (289 MBq)): 1.37 MBq-h/MBq | TIAC, Small intestine ([2]; M2 (289 MBq)): 0.00196 MBq-h/MBq | TIAC, Spleen ([2]; M2 (289 MBq)): 0.0158 MBq-h/MBq | TIAC, Thymus ([2]; M2 (289 MBq)): 0.0013 MBq-h/MBq | TIAC, Thyroid ([2]; M2 (289 MBq)): 0.00039 MBq-h/MBq | TIAC, Urinary bladder contents ([2]; M2 (289 MBq)): 0.017 MBq-h/MBq | TIAC, Brain ([2]; M3 (70.3 MBq)): 0.0611 MBq-h/MBq | TIAC, Gallbladder wall ([2]; M3 (70.3 MBq)): 0.00199 MBq-h/MBq | TIAC, Heart contents ([2]; M3 (70.3 MBq)): 0.0027 MBq-h/MBq | TIAC, Heart wall ([2]; M3 (70.3 MBq)): 0.0297 MBq-h/MBq | TIAC, Kidneys ([2]; M3 (70.3 MBq)): 0.286 MBq-h/MBq | TIAC, Liver ([2]; M3 (70.3 MBq)): 0.249 MBq-h/MBq | TIAC, Lungs ([2]; M3 (70.3 MBq)): 0.298 MBq-h/MBq | TIAC, Pancreas ([2]; M3 (70.3 MBq)): 0.00353 MBq-h/MBq | TIAC, Remainder ([2]; M3 (70.3 MBq)): 1.29 MBq-h/MBq | TIAC, Small intestine ([2]; M3 (70.3 MBq)): 0.0651 MBq-h/MBq | TIAC, Spleen ([2]; M3 (70.3 MBq)): 0.0218 MBq-h/MBq | TIAC, Thymus ([2]; M3 (70.3 MBq)): 0.00217 MBq-h/MBq | TIAC, Thyroid ([2]; M3 (70.3 MBq)): 0.00057 MBq-h/MBq | TIAC, Urinary bladder contents ([2]; M3 (70.3 MBq)): 0.0429 MBq-h/MBq | TIAC, Brain ([2]; M4 (153 MBq)): 0.078 MBq-h/MBq | TIAC, Gallbladder wall ([2]; M4 (153 MBq)): 0.00356 MBq-h/MBq | TIAC, Heart contents ([2]; M4 (153 MBq)): 0.0033 MBq-h/MBq | TIAC, Heart wall ([2]; M4 (153 MBq)): 0.0276 MBq-h/MBq | TIAC, Kidneys ([2]; M4 (153 MBq)): 0.332 MBq-h/MBq | TIAC, Liver ([2]; M4 (153 MBq)): 0.229 MBq-h/MBq | TIAC, Lungs ([2]; M4 (153 MBq)): 0.214 MBq-h/MBq | TIAC, Pancreas ([2]; M4 (153 MBq)): 0.00723 MBq-h/MBq | TIAC, Remainder ([2]; M4 (153 MBq)): 1.39 MBq-h/MBq | TIAC, Small intestine ([2]; M4 (153 MBq)): 0.12 MBq-h/MBq | TIAC, Spleen ([2]; M4 (153 MBq)): 0.0354 MBq-h/MBq | TIAC, Thymus ([2]; M4 (153 MBq)): 0.00492 MBq-h/MBq | TIAC, Thyroid ([2]; M4 (153 MBq)): 0.00105 MBq-h/MBq | TIAC, Urinary bladder contents ([2]; M4 (153 MBq)): 0.0178 MBq-h/MBq
